Results as given in ChEMBL document CHEMBL3632517, “Chemical conjugation of 2-hexadecynoic acid to C5-curcumin enhances its antibacterial activity against multi-drug resistant bacteria” (Bioorg Med Chem Lett, 2015).
pIC50: −log10 of the molar value. In brackets after ≈: the same amount, converted by molar mass. Activity calls are given as the source filed them. The calls are words filed in the database; no cut-off is given here.

Experiments:
Staphylococcus aureus [1] = assay: Antibacterial activity against methicillin-resistant Staphylococcus aureus CIMRSA7 after 18 to 24 hrs by spectrophotometric analysis; type: functional, organism-based
Staphylococcus aureus [2] = assay: Antibacterial activity against methicillin-resistant Staphylococcus aureus ATCC 43300 after 18 to 24 hrs by spectrophotometric analysis; type: functional, organism-based
Staphylococcus aureus [3] = assay: Antibacterial activity against methicillin-resistant Staphylococcus aureus CIMRSA4 after 18 to 24 hrs by spectrophotometric analysis; type: functional, organism-based
Staphylococcus aureus [4] = assay: Antibacterial activity against methicillin-resistant Staphylococcus aureus CIMRSA6 after 18 to 24 hrs by spectrophotometric analysis; type: functional, organism-based
Escherichia coli = assay: Antibacterial activity against Escherichia coli ATCC 25922 after 18 to 24 hrs by spectrophotometric analysis; type: functional, organism-based
Staphylococcus aureus [5] = assay: Antibacterial activity against methicillin-resistant Staphylococcus aureus CIMRSA1 after 18 to 24 hrs by spectrophotometric analysis; type: functional, organism-based
Staphylococcus aureus [6] = assay: Antibacterial activity against methicillin-resistant Staphylococcus aureus CIMRSA5 after 18 to 24 hrs by spectrophotometric analysis; type: functional, organism-based
Staphylococcus aureus [7] = assay: Antibacterial activity against methicillin-resistant Staphylococcus aureus CIMRSA2 after 18 to 24 hrs by spectrophotometric analysis; type: functional, organism-based
Staphylococcus aureus [8] = assay: Antibacterial activity against methicillin-resistant Staphylococcus aureus CIMRSA3 after 18 to 24 hrs by spectrophotometric analysis; type: functional, organism-based
[9] = Therapeutic index, ratio of IC50 for human PBMC to IC50 for methicillin-resistant Staphylococcus aureus CIMRSA7; settings: read-out: Ratio IC50
Outline: (§1)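 Therapeutic index is PBMC cytotoxicity IC50 divided by the antibacterial IC50 against each MRSA strain. PBMCs came from healthy volunteers, and their viability was read by CTG luminescent cell viability assay. Experiments were run in triplicate (N = 3).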

[10] = Ratio of IC50 for human PBMC to IC50 for African green monkey Vero cells; type: cell-based; settings: human PBMC versus Vero cells, read-out: Ratio IC50
[11] = Therapeutic index, ratio of IC50 for human PBMC to IC50 for methicillin-resistant Staphylococcus aureus CIMRSA3; settings: read-out: Ratio IC50; outline: as §1
[12] = Therapeutic index, ratio of IC50 for human PBMC to IC50 for methicillin-resistant Staphylococcus aureus CIMRSA2; settings: read-out: Ratio IC50; outline: as §1
[13] = Therapeutic index, ratio of IC50 for human PBMC to IC50 for methicillin-resistant Staphylococcus aureus ATCC 43300; settings: read-out: Ratio IC50; outline: as §1
[14] = Therapeutic index, ratio of IC50 for human PBMC to IC50 for methicillin-resistant Staphylococcus aureus CIMRSA4; settings: read-out: Ratio IC50; outline: as §1
[15] = Therapeutic index, ratio of IC50 for human PBMC to IC50 for methicillin-resistant Staphylococcus aureus CIMRSA6; settings: read-out: Ratio IC50; outline: as §1
Vero = assay: Cytotoxicity against African green monkey Vero cells after 3 days by CTG luminescent cell viability assay; type: cell-based; settings: Chlorocebus sabaeus, 72 h
[16] = molecular target: DNA gyrase (Staphylococcus aureus) (UniProt P0A0K8+P20831); assay: (§2) Inhibition of supercoiling activity of Staphylococcus aureus DNA gyrase using relaxed pHOT1 plasmid DNA after 60 mins using ethidium bromide staining by […]electrophoresis analysis; type: protein-complex assay
Sequence of DNA gyrase (Staphylococcus aureus) (P0A0K8 2-644 limits assumed): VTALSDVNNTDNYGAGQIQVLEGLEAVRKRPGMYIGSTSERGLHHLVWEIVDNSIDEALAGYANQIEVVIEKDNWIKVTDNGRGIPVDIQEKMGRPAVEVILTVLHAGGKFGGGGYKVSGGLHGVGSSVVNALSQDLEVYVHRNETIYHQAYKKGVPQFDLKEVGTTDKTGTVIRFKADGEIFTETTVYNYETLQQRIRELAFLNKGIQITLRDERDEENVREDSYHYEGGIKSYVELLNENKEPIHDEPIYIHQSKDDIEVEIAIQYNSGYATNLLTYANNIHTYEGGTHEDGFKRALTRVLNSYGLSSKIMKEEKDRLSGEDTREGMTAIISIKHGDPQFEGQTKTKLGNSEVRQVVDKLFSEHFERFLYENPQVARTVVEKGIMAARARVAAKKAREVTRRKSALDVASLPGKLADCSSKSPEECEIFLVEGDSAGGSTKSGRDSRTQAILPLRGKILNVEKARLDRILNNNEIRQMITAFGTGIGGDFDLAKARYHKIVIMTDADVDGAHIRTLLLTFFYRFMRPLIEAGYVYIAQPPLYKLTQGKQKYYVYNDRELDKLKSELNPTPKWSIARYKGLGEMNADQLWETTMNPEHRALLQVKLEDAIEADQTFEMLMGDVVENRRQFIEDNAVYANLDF
Sequence of DNA gyrase (Staphylococcus aureus) (P20831 whole entry partner): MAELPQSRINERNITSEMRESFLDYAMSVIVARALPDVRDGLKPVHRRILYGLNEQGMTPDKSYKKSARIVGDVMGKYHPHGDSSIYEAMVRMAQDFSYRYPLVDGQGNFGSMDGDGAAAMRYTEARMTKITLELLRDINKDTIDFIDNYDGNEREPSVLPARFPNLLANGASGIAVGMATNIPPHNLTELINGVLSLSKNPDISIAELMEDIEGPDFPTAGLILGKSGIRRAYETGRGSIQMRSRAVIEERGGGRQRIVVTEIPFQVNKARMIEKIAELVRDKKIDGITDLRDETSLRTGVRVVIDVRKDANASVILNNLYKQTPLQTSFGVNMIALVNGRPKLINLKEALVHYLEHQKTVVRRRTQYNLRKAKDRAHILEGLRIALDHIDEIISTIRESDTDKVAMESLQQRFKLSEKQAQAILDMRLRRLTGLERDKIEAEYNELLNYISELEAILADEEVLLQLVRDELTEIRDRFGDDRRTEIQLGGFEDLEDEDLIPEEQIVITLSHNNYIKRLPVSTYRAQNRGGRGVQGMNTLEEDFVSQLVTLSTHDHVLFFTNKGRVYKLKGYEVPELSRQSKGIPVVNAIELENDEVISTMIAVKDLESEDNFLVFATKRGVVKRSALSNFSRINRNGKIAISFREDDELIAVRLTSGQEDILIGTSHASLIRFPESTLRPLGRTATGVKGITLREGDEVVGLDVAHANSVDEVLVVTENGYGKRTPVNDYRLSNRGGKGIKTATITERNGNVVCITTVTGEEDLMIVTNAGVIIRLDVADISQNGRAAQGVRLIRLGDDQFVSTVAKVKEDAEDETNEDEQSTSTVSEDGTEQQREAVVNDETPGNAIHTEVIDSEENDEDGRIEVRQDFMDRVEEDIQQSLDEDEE

PBMC = assay: Cytotoxicity against human PBMC after 3 days by CTG luminescent cell viability assay; type: cell-based; settings: 72 h
[17] = Therapeutic index, ratio of IC50 for human PBMC to IC50 for methicillin-resistant Staphylococcus aureus CIMRSA1; settings: read-out: Ratio IC50; outline: as §1
[18] = Therapeutic index, ratio of IC50 for human PBMC to IC50 for methicillin-resistant Staphylococcus aureus CIMRSA5; settings: read-out: Ratio IC50; outline: as §1
DNA gyrase = DNA gyrase (Staphylococcus aureus, UniProt P0A0K8+P20831); assay: as §2; type: protein-complex assay
Sequence of DNA gyrase (P0A0K8 whole entry): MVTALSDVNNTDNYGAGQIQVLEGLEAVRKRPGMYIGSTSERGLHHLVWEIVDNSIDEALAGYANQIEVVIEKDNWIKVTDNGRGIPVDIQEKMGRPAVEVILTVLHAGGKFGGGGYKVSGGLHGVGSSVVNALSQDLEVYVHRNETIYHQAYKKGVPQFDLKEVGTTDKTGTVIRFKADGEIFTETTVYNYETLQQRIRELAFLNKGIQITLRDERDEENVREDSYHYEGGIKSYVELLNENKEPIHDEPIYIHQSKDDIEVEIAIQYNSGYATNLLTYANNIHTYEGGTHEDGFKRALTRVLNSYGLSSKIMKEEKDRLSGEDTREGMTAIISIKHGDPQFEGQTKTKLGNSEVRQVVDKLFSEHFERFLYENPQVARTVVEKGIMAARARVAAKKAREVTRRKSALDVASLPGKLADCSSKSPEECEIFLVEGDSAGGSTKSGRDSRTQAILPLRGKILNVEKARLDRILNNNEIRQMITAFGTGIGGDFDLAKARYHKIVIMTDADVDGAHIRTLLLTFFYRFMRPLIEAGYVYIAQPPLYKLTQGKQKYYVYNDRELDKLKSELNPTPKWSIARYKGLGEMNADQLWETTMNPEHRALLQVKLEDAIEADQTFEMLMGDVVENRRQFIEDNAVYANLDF
Sequence of DNA gyrase (P20831 whole entry): as the sequence (P20831 whole entry partner) above

Row | SMILES | IC50 (Staphylococcus aureus [1]) | IC50 (Staphylococcus aureus [2]) | IC50 (Staphylococcus aureus [3]) | IC50 (Staphylococcus aureus [4]) | IC50 (Escherichia coli) | IC50 (Staphylococcus aureus [5]) | IC50 (Staphylococcus aureus [6]) | IC50 (Staphylococcus aureus [7]) | IC50 (Staphylococcus aureus [8]) | selectivity ratio [9] | MIC (Staphylococcus aureus [1]) | selectivity ratio [11] | selectivity ratio [12] | MIC (Staphylococcus aureus [2]) | selectivity ratio [13] | MIC (Staphylococcus aureus [3]) | MIC (Staphylococcus aureus [5]) | MIC (Staphylococcus aureus [6]) | MIC (Staphylococcus aureus [7]) | MIC (Staphylococcus aureus [8]) | other results
1 | CCCCCCCCCCCCCCCC(=O)O [PALMITIC ACID] | > 1000 µg/mL | > 1000 µg/mL | > 1000 µg/mL | > 1000 µg/mL | > 1000 µg/mL | > 1000 µg/mL | > 1000 µg/mL | > 1000 µg/mL | > 1000 µg/mL | – | – | – | – | – | – | – | – | – | – | – | –
2 | COc1cc(/C=C/C(=O)/C=C/c2ccc(O)c(OC)c2)ccc1O | 303 µg/mL (≈ 929 µM) | 111 µg/mL (≈ 341 µM) | 185 µg/mL (≈ 567 µM) | 195 µg/mL (≈ 597 µM) | > 1000 µg/mL | 141 µg/mL (≈ 432 µM) | 202 µg/mL (≈ 620 µM) | 133 µg/mL (≈ 409 µM) | 124 µg/mL (≈ 379 µM) | 0.2 | 500 µg/mL (≈ 1530 µM) | 0.4 | 0.4 | 250 µg/mL (≈ 766 µM) | 0.4 | 500 µg/mL (≈ 1530 µM) | 250 µg/mL (≈ 766 µM) | 500 µg/mL (≈ 1530 µM) | 250 µg/mL (≈ 766 µM) | 250 µg/mL (≈ 766 µM) | selectivity ratio [10]: 8.2; selectivity ratio [14]: 0.3; MIC (Staphylococcus aureus [4]): 500 µg/mL (≈ 1530 µM); selectivity ratio [15]: 0.2; IC50 (Vero): 5.7 µg/mL (≈ 17.5 µM); inhibition [16]: inactive; IC50 (PBMC): 46.9 µg/mL (≈ 144 µM); selectivity ratio [17]: 0.3; selectivity ratio [18]: 0.2
3 | CCCCCCCCCCCCCC#CC(=O)Oc1ccc(/C=C/C(=O)/C=C/c2ccc(OC(=O)C#CCCCCCCCCCCCCC)c(OC)c2)cc1OC | 34.2 µg/mL (≈ 43 µM) | 39.5 µg/mL (≈ 49.7 µM) | 24.9 µg/mL (≈ 31.3 µM) | 38.9 µg/mL (≈ 48.9 µM) | > 1000 µg/mL | 30.3 µg/mL (≈ 38.1 µM) | 25.4 µg/mL (≈ 31.9 µM) | 34.9 µg/mL (≈ 43.9 µM) | 34.2 µg/mL (≈ 43 µM) | 7.2 | 62.5 µg/mL (≈ 78.6 µM) | 7.2 | 7.1 | 62.5 µg/mL (≈ 78.6 µM) | 6.2 | 31.3 µg/mL (≈ 39.4 µM) | 62.5 µg/mL (≈ 78.6 µM) | 31.3 µg/mL (≈ 39.4 µM) | 62.5 µg/mL (≈ 78.6 µM) | 62.5 µg/mL (≈ 78.6 µM) | selectivity ratio [14]: 9.9; MIC (Staphylococcus aureus [4]): 62.5 µg/mL (≈ 78.6 µM); selectivity ratio [15]: 6.3; IC50 (Vero): > 100 µg/mL; pIC50 (DNA gyrase): 3.90; IC50 (PBMC): 247 µg/mL (≈ 310 µM); selectivity ratio [17]: 8.1; selectivity ratio [18]: 9.7
4 | CCCCCCCCCCCCCCCC(=O)Oc1ccc(/C=C/C(=O)/C=C/c2ccc(OC(=O)CCCCCCCCCCCCCCC)c(OC)c2)cc1OC | > 1000 µg/mL | > 1000 µg/mL | > 1000 µg/mL | > 1000 µg/mL | > 1000 µg/mL | > 1000 µg/mL | > 1000 µg/mL | > 1000 µg/mL | > 1000 µg/mL | – | – | – | – | – | – | – | – | – | – | – | inhibition [16]: inactive
5 | COc1cccc(OC)c1C(=O)N[C@@H]1C(=O)N2[C@@H]1SC(C)(C)[C@@H]2C(=O)O [METHICILLIN] | 1.3 µg/mL (≈ 3.42 µM) | 0.98 µg/mL (≈ 2.58 µM) | 11.8 µg/mL (≈ 31 µM) | 1.2 µg/mL (≈ 3.15 µM) | > 1000 µg/mL | 2.2 µg/mL (≈ 5.78 µM) | 1.9 µg/mL (≈ 4.99 µM) | 11.8 µg/mL (≈ 31 µM) | 2.2 µg/mL (≈ 5.78 µM) | – | 3.9 µg/mL (≈ 10.3 µM) | – | – | 1.95 µg/mL (≈ 5.13 µM) | – | 31.3 µg/mL (≈ 82.3 µM) | 7.8 µg/mL (≈ 20.5 µM) | 3.9 µg/mL (≈ 10.3 µM) | 31.3 µg/mL (≈ 82.3 µM) | 3.9 µg/mL (≈ 10.3 µM) | –
